The source made the active and inactive calls. No cut-off for these calls is given here.
How the values were obtained:
[1] = tested on: Rattus norvegicus; experiment: Hypoglycemic activity in normal 16 hrs fasted Wistar rat assessed as reduction in serum glucose level at 50 mg/kg, po after 1 hr by glucose oxidase method; format: functional
Summary of the method: (§1)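 Male Wistar rats, 160–190 g, fasted ≥16 h with free water. Groups: control, vehicle (0.5 mL 1% EtOH–H2O) and compound by oral gavage. Retro-orbital blood drawn and centrifuged; serum glucose by glucose oxidase at 0, 1, 2 and 3 h. Mean ± SEM, n = 6 in duplicate, compared with the 0 h value.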

[2] = tested on: Rattus norvegicus; experiment: Hypoglycemic activity in normal 16 hrs fasted Wistar rat assessed as reduction in serum glucose level at 100 mg/kg, po after 1 hr by glucose oxidase method; format: functional; summary of the method: as §1
[3] = tested on: Rattus norvegicus; experiment: Hypoglycemic activity in normal 16 hrs fasted Wistar rat assessed as reduction in serum glucose level at 200 mg/kg, po after 1 hr by glucose oxidase method; format: functional; summary of the method: as §1
[4] = tested on: Rattus norvegicus; experiment: Hypoglycemic activity in normal 16 hrs fasted Wistar rat assessed as reduction in serum glucose level at 50 mg/kg, po after 2 hrs by glucose oxidase method; format: functional; summary of the method: as §1
[5] = tested on: Rattus norvegicus; experiment: Hypoglycemic activity in normal 16 hrs fasted Wistar rat assessed as reduction in serum glucose level at 100 mg/kg, po after 2 hrs by glucose oxidase method; format: functional; summary of the method: as §1
[6] = tested on: Rattus norvegicus; experiment: Hypoglycemic activity in normal 16 hrs fasted Wistar rat assessed as reduction in serum glucose level at 200 mg/kg, po after 2 hrs by glucose oxidase method; format: functional; summary of the method: as §1
[7] = tested on: Rattus norvegicus; experiment: Hypoglycemic activity in normal 16 hrs fasted Wistar rat assessed as reduction in serum glucose level at 50 mg/kg, po after 3 hrs by glucose oxidase method; format: functional; summary of the method: as §1
[8] = tested on: Rattus norvegicus; experiment: Hypoglycemic activity in normal 16 hrs fasted Wistar rat assessed as reduction in serum glucose level at 100 mg/kg, po after 3 hrs by glucose oxidase method; format: functional; summary of the method: as §1
[9] = tested on: Rattus norvegicus; experiment: Hypoglycemic activity in normal 16 hrs fasted Wistar rat assessed as reduction in serum glucose level at 200 mg/kg, po after 3 hrs by glucose oxidase method; format: functional; summary of the method: as §1
[10] = tested on: Rattus norvegicus; experiment: Hypoglycemic activity in diabetic 16 hrs fasted Wistar rat assessed as reduction in alloxan-induced serum glucose level at 50 mg/kg, po after 1 hr by glucose oxidase method; format: functional
Summary of the method: (§2)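 Male Wistar rats, 160–190 g. Alloxan monohydrate 60 mg/kg i.v. in 0.9% NaCl given after an overnight fast. Rats with serum glucose 25–30.5 mmol/L at 72 h were fasted and randomized to diabetic, vehicle (0.5 mL 1% EtOH–H2O) or compound groups. Compound given by oral gavage. Retro-orbital serum glucose by glucose oxidase at 0, 1, 2 and 3 h. Mean ± SEM, n = 6 in duplicate, compared with 0 h.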

[11] = tested on: Rattus norvegicus; experiment: Hypoglycemic activity in diabetic 16 hrs fasted Wistar rat assessed as reduction in alloxan-induced serum glucose level at 100 mg/kg, po after 1 hr by glucose oxidase method; format: functional; summary of the method: as §2
[12] = tested on: Rattus norvegicus; experiment: Hypoglycemic activity in diabetic 16 hrs fasted Wistar rat assessed as reduction in alloxan-induced serum glucose level at 200 mg/kg, po after 1 hr by glucose oxidase method; format: functional; summary of the method: as §2
[13] = tested on: Rattus norvegicus; experiment: Hypoglycemic activity in diabetic 16 hrs fasted Wistar rat assessed as reduction in alloxan-induced serum glucose level at 50 mg/kg, po after 2 hrs by glucose oxidase method; format: functional; summary of the method: as §2
[14] = tested on: Rattus norvegicus; experiment: Hypoglycemic activity in diabetic 16 hrs fasted Wistar rat assessed as reduction in alloxan-induced serum glucose level at 100 mg/kg, po after 2 hrs by glucose oxidase method; format: functional; summary of the method: as §2
[15] = tested on: Rattus norvegicus; experiment: Hypoglycemic activity in diabetic 16 hrs fasted Wistar rat assessed as reduction in alloxan-induced serum glucose level at 200 mg/kg, po after 2 hrs by glucose oxidase method; format: functional; summary of the method: as §2
[16] = tested on: Rattus norvegicus; experiment: Hypoglycemic activity in diabetic 16 hrs fasted Wistar rat assessed as reduction in alloxan-induced serum glucose level at 50 mg/kg, po after 3 hrs by glucose oxidase method; format: functional; summary of the method: as §2
[17] = tested on: Rattus norvegicus; experiment: Hypoglycemic activity in diabetic 16 hrs fasted Wistar rat assessed as reduction in alloxan-induced serum glucose level at 100 mg/kg, po after 3 hrs by glucose oxidase method; format: functional; summary of the method: as §2
[18] = tested on: Rattus norvegicus; experiment: Hypoglycemic activity in diabetic 16 hrs fasted Wistar rat assessed as reduction in alloxan-induced serum glucose level at 200 mg/kg, po after 3 hrs by glucose oxidase method; format: functional; summary of the method: as §2
[19] = tested on: Rattus norvegicus; experiment: Hypoglycemic activity in 16 hrs fasted Wistar rat assessed as reduction in serum glucose level at 100 mg/kg, po measured after 30 mins of glucose challenge by oral glucose tolerance test; format: functional
Summary of the method: (§3)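 Male Wistar rats, 160–190 g, fasted ≥16 h with water allowed. Oral gavage of glucose 4 g/kg alone or with compound 100 mg/kg. Controls: untreated rats and tolbutamide 100 mg/kg. Blood drawn from the retro-orbital plexus before and at 30, 60, 90 and 180 min after the load. Serum glucose by glucose oxidase; mean ± SEM, n = 3 in duplicate.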

[20] = tested on: Rattus norvegicus; experiment: Hypoglycemic activity in 16 hrs fasted Wistar rat assessed as reduction in serum glucose level at 100 mg/kg, po measured after 60 mins of glucose challenge by oral glucose tolerance test; format: functional; summary of the method: as §3
[21] = tested on: Rattus norvegicus; experiment: Hypoglycemic activity in 16 hrs fasted Wistar rat assessed as reduction in serum glucose level at 100 mg/kg, po measured after 90 mins of glucose challenge by oral glucose tolerance test; format: functional; summary of the method: as §3
[22] = tested on: Rattus norvegicus; experiment: Hypoglycemic activity in 16 hrs fasted Wistar rat assessed as reduction in serum glucose level at 100 mg/kg, po measured after 180 mins of glucose challenge by oral glucose tolerance test; format: functional; summary of the method: as §3
[23] = tested on: Radical scavenging activity; experiment: Antioxidant activity assessed as DPPH radical scavenging activity; format: functional
Summary of the method: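 DPPH in EtOH, 200 μM, in the medium; radical loss read as absorbance decrease at 515 nm.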

[24] = tested on: Lung; experiment: Antioxidant activity in Wistar rat lung assessed as half maximal inhibition of myeloperoxidase; format: functional, tissue-based
Summary of the method: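 Enzyme source: rat lung homogenised in ice-cold phosphate buffer. Activity was read as the slope of absorbance at 450 nm with o-dianisidine-2HCl and H2O2 and converted to units against a standard curve of commercial enzyme. Each concentration point was monitored kinetically, and the concentration giving half-maximal inhibition (K0.5) was taken from the inhibition curve.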

[25] = tested on: Liver microsomes; experiment: Antioxidant activity in Wistar rat liver microsomes assessed as inhibition of ascorbyl radical-induced lipid peroxidation by TBARS assay; format: functional, Microsome
Summary of the method: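 Microsomes from male Wistar rat liver, isolated by differential centrifugation with calcium aggregation and stored at -70 °C; protein by Lowry, fixed at 2 mg/mL. Ascorbyl-radical peroxidation started with 25 µM FeSO4 plus 500 µM ascorbate. TBARS read with extinction coefficient 1.56 × 10^5 M-1 cm-1; IC50 derived; mean ± SEM, n = 3 in duplicate.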

[26] = tested on: Liver microsomes; experiment: Antioxidant activity in Wistar rat liver microsomes assessed as inhibition of hydroxyl radical-induced lipid peroxidation by TBARS assay; format: functional, Microsome
Summary of the method: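 Male Wistar rat liver microsomes, isolated by differential centrifugation with calcium aggregation and stored at -70 °C, at 2 mg protein/mL in 0.1 M KH2PO4 pH 7.4. Hydroxyl-radical peroxidation started with 25 µM FeCl2, 2.8 mM H2O2 and 100 µM sodium ascorbate. TBARS read with extinction coefficient 1.56 × 10^5 M-1 cm-1; IC50 derived; mean ± SEM, n = 3 in duplicate.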

[27] = Antioxidant activity in 1-alpha-phosphatidylcholine liposome assessed as inhibition of ascorbyl radical-induced lipid peroxidation by TBARS assay; format: functional
Summary of the method: (§4)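 Egg-yolk phosphatidylcholine or soybean asolectin bilayer liposomes made by cholate/deoxycholate solubilisation then dialysis; lipid 12.5 mg/mL. Ascorbyl-radical peroxidation started with 25 µM FeSO4 plus 500 µM ascorbate. TBARS read with extinction coefficient 1.56 × 10^5 M-1 cm-1; IC50 derived; mean ± SEM, n = 3 in duplicate.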

[28] = Antioxidant activity in asolectin liposome assessed as inhibition of ascorbyl radical-induced lipid peroxidation by TBARS assay; format: functional; summary of the method: as §4
[29] = tested on: Lung; experiment: Antioxidant activity in Wistar rat lung assessed as maximal inhibition of myeloperoxidase at 400 uM

Question: With C[C@@H]1O[C@@H](Oc2cc(O)c3c(=O)c(O[C@@H]4O[C@@H](C)[C@H](O)[C@@H](O)[C@H]4O)c(-c4ccc(O)cc4)oc3c2)[C@H](O)[C@H](O)[C@H]1O [KAEMPFERITRIN] as the compound, how does the Activity [1] read?
Answer: 5.5 mmol/L

Question: What about the Activity [2] of the same compound?
Answer: 5.4 mmol/L

Question: And the Activity [3]?
Answer: 4.5 mmol/L

Question: What about the Activity [4] of the same compound?
Answer: 5.9 mmol/L

Question: And the Activity [5]?
Answer: 5.5 mmol/L

Question: And the Activity [6]?
Answer: 5 mmol/L

Question: What about the Activity [7] of the same compound?
Answer: 6.2 mmol/L

Question: And the Activity [8]?
Answer: 6.2 mmol/L

Question: What about the Activity [9] of the same compound?
Answer: 5.1 mmol/L

Question: What about the Activity [10] of the same compound?
Answer: 23.5 mmol/L

Question: What about the Activity [11] of the same compound?
Answer: 24.3 mmol/L

Question: And the Activity [12]?
Answer: 22.4 mmol/L

Question: What about the Activity [13] of the same compound?
Answer: 25.2 mmol/L

Question: And the Activity [14]?
Answer: 24 mmol/L

Question: What about the Activity [15] of the same compound?
Answer: 22.2 mmol/L

Question: And the Activity [16]?
Answer: 25.3 mmol/L

Question: What about the Activity [17] of the same compound?
Answer: 24 mmol/L

Question: And the Activity [18]?
Answer: 22.4 mmol/L

Question: What about the Activity [19] of the same compound?
Answer: 9.5 mmol/L

Question: What about the Activity [20] of the same compound?
Answer: 8.8 mmol/L

Question: And the Activity [21]?
Answer: 8.2 mmol/L

Question: What about the Activity [22] of the same compound?
Answer: 6.7 mmol/L

Question: What about the IC50 [23] of the same compound?
Answer: 84 µM

Question: And the K [24]?
Answer: 86 µM

Question: And the IC50 [25]?
Answer: 320 µM

Question: And the IC50 [26]?
Answer: 85 µM

Question: And the IC50 [27]?
Answer: 112 µM

Question: What about the IC50 [28] of the same compound?
Answer: 223 µM

Question: And the Activity [29]?
Answer: Active

Question: For O=c1c(O)c(-c2ccc(O)c(O)c2)oc2cc(O)cc(O)c12 [QUERCETIN], which IC50 [25] is on record?
Answer: 125 µM

Question: And the IC50 [26]?
Answer: 7.5 µM

Question: And the IC50 [27]?
Answer: 80 µM

Question: What about the IC50 [28] of the same compound?
Answer: 80 µM

Question: What does the source list for CCCCNC(=O)NS(=O)(=O)c1ccc(C)cc1 [TOLBUTAMIDE]?
Answer: Activity [19]: 7.8 mmol/L; Activity [20]: 6.3 mmol/L; Activity [21]: 5.9 mmol/L; Activity [22]: 5.2 mmol/L

Reference: ChEMBL document CHEMBL1151204, “Hypoglycemic effect and antioxidant potential of kaempferol-3,7-O-(alpha)-dirhamnoside from Bauhinia forficata leaves” (J Nat Prod, 2004)
